Measurements as given in ChEMBL document CHEMBL4513216, “Probing the Open Global Health Chemical Diversity Library for Multistage-Active Starting Points for Next-Generation Antimalarials” (ACS Infect Dis, 2020).

Assay: Toxicity liver stage against HepG2, at 10uM
Assay type: cell-based
Set-up: test concentration 10 uM, cell line HepG2-A16-CD81EGFP
Conditions: human, HepG2-A16-CD81EGFP cells; read-out: INHIBITION
How it was run: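 Uninfected HepG2-A16-CD81EGFP cells, 3 × 10^3 per well, 1536-well, plated on prespotted compound at 10 μM final, parasite-free screening media added to match infected plates; puromycin 10 μM positive, DMSO 0.5% negative; run in parallel with 48 h PbLuc assay at 37 °C, 5% CO2; viability by CellTiter-Glo luminescence, normalized to controls.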

In the case of `CCN(CC)CCNCC1CCOC(C)(C)C1` (configuration not stated), the cytotoxicity at 10 µM was -6.87%.
Work on `CC(C)(C)OCC1CN(CC2CC2)S(=O)(=O)c2cnccc2O1` (configuration not stated) yielded a cytotoxicity at 10 µM of -1.16%.
Work on `COCCNC(=O)Cn1ccc2ccc(F)cc21` yielded a cytotoxicity at 10 µM of 2.14%.
Compound `CC(=O)Nc1ccc(OCc2noc(C(=O)N3CCCCC3)n2)cc1` has a cytotoxicity at 10 µM of -3.68%.
`O=C(CCc1nc2cccnc2[nH]1)Nc1ccc2c(c1)OCC(=O)N2` gave a cytotoxicity at 10 µM of 6.78%.
With `COc1ccccc1OCC(=O)NCC(O)(c1cccs1)C1CC1` (configuration not stated) the cytotoxicity at 10 µM was -5%.
`COC1CCN(C(=O)CCn2ccc(=O)[nH]c2=O)CC1` showed a cytotoxicity at 10 µM of -4.73%.
`COc1cc(N2C[C@H]3CN(CCN4CCCC4)C(=O)[C@H]3C2)ncn1` gave a cytotoxicity at 10 µM of 12.7%.
For `Cn1cc(CN2C[C@@H]3COC[C@]3(C(=O)N3CCCO3)C2)cn1`, the cytotoxicity at 10 µM was 12.1%.
`O=S(=O)(NC1=NCN(CCc2cccs2)CN1)c1ccc(Cl)cc1` gave a cytotoxicity at 10 µM of -2.03%.
`O=C(CSC1CCc2ccccc2NC1=O)NCCO` (configuration not stated) gave a cytotoxicity at 10 µM of 5.52%.
In the case of `O=C(NCc1cnc2n1CCN(CC1CC1)CC2)C1CCC1`, the cytotoxicity at 10 µM was -12.9%.
Compound `COCCN1CCC2(CCN(Cc3nccs3)CC2)C1=O` has a cytotoxicity at 10 µM of -4.36%.
`CC(C)NC(=O)c1nn(C)c(NC(=O)Cc2ccccc2)c1F` showed a cytotoxicity at 10 µM of -1.73%.
`Cc1nccn1[C@@H]1CC[C@@H](N(C)S(=O)(=O)c2cccc(F)c2)[C@H]1O` showed a cytotoxicity at 10 µM of -2.4%.
Compound `Cc1cnc(C(=O)N(C)[C@@H]2CCC[C@@H](Oc3ccccc3)[C@@H]2O)cn1` has a cytotoxicity at 10 µM of -15.3%.
For `CNC(=O)c1ccc(C2CCCN(C(=O)c3c(C)noc3C)C2)nc1` (configuration not stated), the cytotoxicity at 10 µM was -9.88%.
Compound `O=C(N1CCCCC1)N1CCCC(c2ncncc2-c2ccncc2)C1` (configuration not stated) has a cytotoxicity at 10 µM of -32.1%.
For `CCCC(=O)N1CCC(c2nc(O)c3c(n2)CCN(C2CCCC2)C3)C1` (configuration not stated), the cytotoxicity at 10 µM was 9.34%.
`O=C(c1cnccn1)N1CCC(Cc2cnc3[nH]ccc3c2)CC1` showed a cytotoxicity at 10 µM of -18.6%.
In the case of `CN1CCN(C2CCN(CC(O)c3ccccc3F)CC2)C1=O` (configuration not stated), the cytotoxicity at 10 µM was -0.275%.
For `CC(c1nc(C2CC2)no1)N1CCc2c(ncn2C2CC2)C1` (configuration not stated), the cytotoxicity at 10 µM was -2.52%.
`CC(C)CN1CCC(NC(=O)NCCC(=O)NCc2ccccc2)CC1` gave a cytotoxicity at 10 µM of 1.64%.
`NC(=O)C1CCN(C(=O)NCc2ccccc2Cn2ccnc2)CC1` showed a cytotoxicity at 10 µM of -0.302%.
Compound `CC(C)CN(Cc1nnc(-c2ccco2)o1)CC(C)C` has a cytotoxicity at 10 µM of 0.0773%.
Work on `Cc1cc(CN2CCN(C(C)c3nc(C(C)C)no3)CC2)no1` (configuration not stated) yielded a cytotoxicity at 10 µM of 3.29%.
Compound `CC(=O)N1CCN(CCNS(=O)(=O)c2cc(F)ccc2C)CC1` has a cytotoxicity at 10 µM of 5.42%.
`CC(C)c1nnc2n1CC(CNCc1ccc3c(c1)OCCO3)CC2` (configuration not stated) gave a cytotoxicity at 10 µM of -5.92%.
In the case of `CSc1ccc(NCc2csc(CS(C)(=O)=O)n2)cc1F`, the cytotoxicity at 10 µM was -9.99%.
`Cn1nnc2cc(C(=O)NS(=O)(=O)c3ccc(F)cc3)ccc21` gave a cytotoxicity at 10 µM of 5.46%.
With `O=C(c1ccc(N2CCCC2)nc1)N1CCCC(c2nccs2)C1` (configuration not stated) the cytotoxicity at 10 µM was 15.4%.
Work on `COCCNC(C)c1ccc(-c2cccnc2)cc1` (configuration not stated) yielded a cytotoxicity at 10 µM of 2.7%.
In the case of `COCCN1CCN(CC(O)c2ccc(C(F)(F)F)cc2)CC1` (configuration not stated), the cytotoxicity at 10 µM was -10.7%.
With `COc1ccccc1N1CCC(CNS(=O)(=O)c2c(C)nn(C)c2C)C1` (configuration not stated) the cytotoxicity at 10 µM was -21.8%.
Compound `CC(=O)NCCC(=O)NC1(c2ccc(Cl)c(Cl)c2)CC1` has a cytotoxicity at 10 µM of 7.49%.
`CSC(C)(C)CNC(=O)NCc1cccc(-n2ccnc2)c1` gave a cytotoxicity at 10 µM of 32.9%.
For `N#Cc1ccc(CNC(=O)NCCC(=O)NC2CCCC2)c(F)c1`, the cytotoxicity at 10 µM was 3.79%.
Work on `CC[C@@H](C)[C@@H](N)C(=O)Nc1cccc(-c2cnc(N)nc2)c1` yielded a cytotoxicity at 10 µM of 0.942%.
In the case of `O=C(O)[C@H]1C[C@@H](C(=O)NCc2ccncc2)CN(Cc2ccccc2)C1`, the cytotoxicity at 10 µM was -138%.
`Cc1cnc(C(=O)N2CC(=O)N(c3ccccc3Cl)CC2C)cn1` (configuration not stated) showed a cytotoxicity at 10 µM of -8.23%.
`Cc1ccccc1C(=O)NC[C@@H]1CCN(C(=O)c2cccn2C)C[C@H]1O` gave a cytotoxicity at 10 µM of -45.3%.
In the case of `CN1CCCC(CCC(=O)NCCCn2ncc3ccccc32)C1` (configuration not stated), the cytotoxicity at 10 µM was 2.39%.
Work on `Cc1cc2ccccc2n1CCC(=O)N1CCCC1Cn1cccn1` (configuration not stated) yielded a cytotoxicity at 10 µM of 2.15%.
In the case of `COc1cc(NC(=O)NCc2ccccn2)cc(OC)c1`, the cytotoxicity at 10 µM was -4.13%.
Work on `CCc1cccc(OCCCN(C)C(=O)CN2CCNC2=O)c1` yielded a cytotoxicity at 10 µM of -2.48%.
With `Cc1ccccc1CC(=O)N1CCc2c(ncnc2N2CCOCC2)C1` the cytotoxicity at 10 µM was -3.39%.
In the case of `CNC(=O)c1nc(CN2CCOC(CCCC(C)C)C2)no1` (configuration not stated), the cytotoxicity at 10 µM was -2.25%.
With `CC(C)n1ccnc1C1CCN(C(=O)C2COc3ccccc3O2)CC1` (configuration not stated) the cytotoxicity at 10 µM was -8.28%.
`COc1ccc2c(c1)OCC(CNC(=O)c1ccc(=O)n(C)c1)C2` (configuration not stated) gave a cytotoxicity at 10 µM of -11.2%.
With `Cc1nn(C)cc1-c1cc(C(F)(F)F)n(CCCN)n1` the cytotoxicity at 10 µM was -6.25%.
In the case of `O=C(NCCn1nc2ccccn2c1=O)c1scnc1Cl`, the cytotoxicity at 10 µM was -13.9%.
Work on `CCC1c2ccsc2CCN1C(=O)NCc1cccnc1N(C)C` (configuration not stated) yielded a cytotoxicity at 10 µM of -17.4%.
In the case of `Cc1nc(C2CCCN2C(=O)c2cc3c(s2)CCC3)no1` (configuration not stated), the cytotoxicity at 10 µM was -6.82%.
`CC(NC(=O)N1CCC(n2cncn2)CC1)c1ccc(F)cc1` (configuration not stated) gave a cytotoxicity at 10 µM of -3.66%.
With `c1ncn(CC2CN(Cc3ccc4c(c3)OCCO4)CCO2)n1` (configuration not stated) the cytotoxicity at 10 µM was -0.282%.
`CS(=O)(=O)c1ccc(CNC(=O)N2CCC(CO)CC2)cc1` showed a cytotoxicity at 10 µM of -11.6%.
For `Cc1cnn(CC2CCCN2Cc2noc(CC(C)C)n2)c1` (configuration not stated), the cytotoxicity at 10 µM was -5.04%.
Compound `Cc1ccccc1CC(C)NC(=O)Nc1cnn(CC(N)=O)c1` (configuration not stated) has a cytotoxicity at 10 µM of -11.5%.
In the case of `Cc1nn(C)c(N(C)C)c1CNCc1ccnc(N2CCOCC2)c1`, the cytotoxicity at 10 µM was -13%.
For `COc1ccc(OC)c(C(=O)N(C)Cc2ncc(C)c(OC)c2C)c1`, the cytotoxicity at 10 µM was -4.3%.
In the case of `CC(C)c1nc(C2CCCN2Cc2ccno2)no1` (configuration not stated), the cytotoxicity at 10 µM was -6.85%.
In the case of `O=C(C1CCCC1)N1CCN(Cc2nc(-c3ccco3)no2)CC1`, the cytotoxicity at 10 µM was -7.84%.
Compound `Cc1ccc(C(CNC(=O)NCc2cc[nH]n2)N2CCOCC2)o1` (configuration not stated) has a cytotoxicity at 10 µM of -8.78%.
For `CCC1CN(CC(=O)Nc2sccc2C#N)CCO1` (configuration not stated), the cytotoxicity at 10 µM was -9.29%.
With `CCn1cnnc1C1CCN(C(=O)c2cnc(C3CC3)s2)CC1` the cytotoxicity at 10 µM was -7.59%.
With `Cn1c(C2CC2)nc2c1CCN(CC(=O)Nc1nncs1)C2` the cytotoxicity at 10 µM was -6.44%.
`COc1ccc(CNCC(C)Oc2ccccn2)cc1Cl` (configuration not stated) gave a cytotoxicity at 10 µM of 7.36%.
Compound `CN1CCO[C@@H]2CN(S(=O)(=O)c3ccc(F)cc3)CC[C@@H]2C1` has a cytotoxicity at 10 µM of 2.56%.
With `CN1CC(=O)N(c2ccccc2)CC12CCN(C(=O)c1cccs1)C2` (configuration not stated) the cytotoxicity at 10 µM was -79.3%.
`Cn1cc(C[C@H]2[C@H](N3CCOCC3)CCN2C(=O)c2ccco2)cn1` showed a cytotoxicity at 10 µM of 2.44%.
For `Cn1cc(CN2CC[C@H](O)[C@@H]2Cc2ccccc2)cn1`, the cytotoxicity at 10 µM was -73%.
In the case of `Cc1noc(C)c1CN1CC[C@H]2OCC[C@@]2(C(=O)NC2CCCC2)C1`, the cytotoxicity at 10 µM was -75.7%.
Work on `Cc1ccoc1C(=O)N1CCn2nnc(COc3cccnc3)c2C1` yielded a cytotoxicity at 10 µM of -82.5%.
Work on `c1cc(CN2CCCC23CCCN(Cc2ccoc2)C3)ccn1` (configuration not stated) yielded a cytotoxicity at 10 µM of 2.25%.
With `Cc1csc2nc3n(c(=O)c12)CCN(Cc1c[nH]cn1)CC3` the cytotoxicity at 10 µM was -18.8%.
Work on `CN1C(=O)CCCC12CCCN(Cc1nccs1)C2` (configuration not stated) yielded a cytotoxicity at 10 µM of 11.4%.
`Cn1cc(CN2CCOCC3(C2)CN(c2ccccc2)C(=O)CO3)cn1` (configuration not stated) showed a cytotoxicity at 10 µM of 0.436%.
For `C[C@H](N)Cn1nc(-c2cccs2)oc1=O`, the cytotoxicity at 10 µM was -1.94%.
Work on `c1nc2c(c(NC3CCC3)n1)CCNCC2` yielded a cytotoxicity at 10 µM of -1.28%.
With `Cn1cncc1CN1CCC2(CCCN2c2ncccn2)CC1` the cytotoxicity at 10 µM was 9.37%.
Compound `NC(=O)c1cccc(CNCC=Cc2ccccc2)c1` has a cytotoxicity at 10 µM of 5.62%.
In the case of `CN(CCCOc1ccccc1Cl)C(=O)CN1C[C@H]2CC[C@@H](CC1=O)N2`, the cytotoxicity at 10 µM was -11.9%.
